# Reference: ChEMBL document CHEMBL3232836, “Discovery of 4-anilino α-carbolines as novel Brk inhibitors” (Bioorg Med Chem Lett, 2014)
# Assays:
# [1] = biological target: Protein-tyrosine kinase 6 (Homo sapiens, UniProt Q13882); assay: Inhibition of Brk (unknown origin) using [gamma-33P]-ATP after 60 mins by scintillation counting
# [2] = biological target: Mitogen-activated protein kinase 10 (Homo sapiens, UniProt P53779); assay: Inhibition of human JNK3
# [3] = biological target: Homeodomain-interacting protein kinase 2 (Homo sapiens, UniProt Q9H2X6); assay: Inhibition of human HIPK2
# [4] = Antiproliferative activity against human BT549 cells by sulfur rhodamine assay; type: functional; conditions: BT-549
# [5] = Inhibition of human MARK5
# [6] = biological target: RAC-alpha serine/threonine-protein kinase (Homo sapiens, UniProt P31749); assay: Inhibition of human AKT1
# [7] = biological target: Serine/threonine-protein kinase PAK 2 (Homo sapiens, UniProt Q13177); assay: Inhibition of human PAK2
# Outline: (§1)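 Radiometric kinase assay in FlashPlates. Test compound was added from a 10% DMSO solution and ATP from an aqueous solution. The reaction was stopped with 2% (v/v) phosphoric acid, and plates were aspirated and washed with water or 0.9% NaCl. ³³Pi incorporation was read on a microplate scintillation counter.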
# MCF7 = assay: Antiproliferative activity against human MCF7 cells by sulfur rhodamine assay; type: functional
# [8] = biological target: Tyrosine-protein kinase JAK3 (Homo sapiens, UniProt P52333); assay: Inhibition of human JAK3; outline: as §1
# Sequence of Tyrosine-protein kinase JAK3 (P52333 whole entry): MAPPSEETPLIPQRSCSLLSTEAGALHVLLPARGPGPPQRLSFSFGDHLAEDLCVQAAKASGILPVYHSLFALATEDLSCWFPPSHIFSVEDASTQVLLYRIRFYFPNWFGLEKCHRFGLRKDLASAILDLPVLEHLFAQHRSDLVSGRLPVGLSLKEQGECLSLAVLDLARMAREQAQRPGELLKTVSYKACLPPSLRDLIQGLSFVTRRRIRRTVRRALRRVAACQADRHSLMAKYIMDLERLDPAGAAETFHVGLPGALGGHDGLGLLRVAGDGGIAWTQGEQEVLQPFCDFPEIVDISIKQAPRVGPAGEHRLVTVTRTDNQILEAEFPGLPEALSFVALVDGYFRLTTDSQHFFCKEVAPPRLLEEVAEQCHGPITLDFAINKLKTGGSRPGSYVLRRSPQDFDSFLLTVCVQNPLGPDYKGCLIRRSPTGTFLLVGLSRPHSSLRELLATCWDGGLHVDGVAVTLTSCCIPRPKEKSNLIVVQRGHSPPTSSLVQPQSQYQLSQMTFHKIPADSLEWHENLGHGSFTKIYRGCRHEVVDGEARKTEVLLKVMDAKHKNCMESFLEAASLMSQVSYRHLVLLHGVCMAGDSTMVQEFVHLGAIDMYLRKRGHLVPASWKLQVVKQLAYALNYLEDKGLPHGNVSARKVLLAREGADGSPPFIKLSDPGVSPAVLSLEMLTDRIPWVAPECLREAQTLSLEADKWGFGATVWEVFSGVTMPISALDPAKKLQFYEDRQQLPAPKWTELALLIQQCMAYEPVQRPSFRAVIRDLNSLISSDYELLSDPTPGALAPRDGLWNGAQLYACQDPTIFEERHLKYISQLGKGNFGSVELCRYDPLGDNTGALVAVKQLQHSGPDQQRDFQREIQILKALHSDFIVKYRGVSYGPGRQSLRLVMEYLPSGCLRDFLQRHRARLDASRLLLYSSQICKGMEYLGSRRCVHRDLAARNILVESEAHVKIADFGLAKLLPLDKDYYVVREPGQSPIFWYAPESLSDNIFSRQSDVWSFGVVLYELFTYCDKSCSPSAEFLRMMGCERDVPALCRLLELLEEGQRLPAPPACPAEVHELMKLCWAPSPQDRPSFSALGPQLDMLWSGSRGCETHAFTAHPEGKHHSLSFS
# [9] = biological target: RAC-beta serine/threonine-protein kinase (Homo sapiens, UniProt P31751); assay: Inhibition of human AKT2
# [10] = biological target: Serine/threonine-protein kinase PAK 3 (Homo sapiens, UniProt O75914); assay: Inhibition of human PAK3
# [11] = biological target: Serine/threonine-protein kinase PAK 1 (Homo sapiens, UniProt Q13153); assay: Inhibition of human PAK1
# [12] = biological target: Calcium/calmodulin-dependent protein kinase type IV (Homo sapiens, UniProt Q16566); assay: Inhibition of human CAMK4
# [13] = biological target: Serine/threonine-protein kinase pim-2 (Homo sapiens, UniProt Q9P1W9); assay: Inhibition of human PIM2
# [14] = biological target: Serine/threonine-protein kinase Nek2 (Homo sapiens, UniProt P51955); assay: Inhibition of human NEK2
# Myotonin-protein kinase = Myotonin-protein kinase (Homo sapiens, UniProt Q09013); assay: Inhibition of human DMPK
# [15] = biological target: Serine/threonine-protein kinase 26 (Homo sapiens, UniProt Q9P289); assay: Inhibition of human MST4
# Sequence of Serine/threonine-protein kinase 26 (Q9P289 whole entry): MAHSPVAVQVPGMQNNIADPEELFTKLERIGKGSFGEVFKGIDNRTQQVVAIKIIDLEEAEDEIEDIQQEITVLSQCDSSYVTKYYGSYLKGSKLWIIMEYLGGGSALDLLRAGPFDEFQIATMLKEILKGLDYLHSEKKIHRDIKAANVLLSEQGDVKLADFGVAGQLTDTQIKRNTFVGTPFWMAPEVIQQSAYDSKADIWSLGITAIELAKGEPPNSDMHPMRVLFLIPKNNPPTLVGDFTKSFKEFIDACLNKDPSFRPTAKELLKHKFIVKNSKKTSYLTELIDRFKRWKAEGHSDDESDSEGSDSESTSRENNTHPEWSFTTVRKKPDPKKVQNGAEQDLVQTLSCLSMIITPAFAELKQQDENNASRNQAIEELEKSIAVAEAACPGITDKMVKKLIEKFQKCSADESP
# [16] = biological target: Mitogen-activated protein kinase 8 (Homo sapiens, UniProt P45983); assay: Inhibition of human JNK1
# [17] = biological target: Homeodomain-interacting protein kinase 3 (Homo sapiens, UniProt Q9H422); assay: Inhibition of human HIPK3
# Sequence of Homeodomain-interacting protein kinase 3 (Q9H422 whole entry): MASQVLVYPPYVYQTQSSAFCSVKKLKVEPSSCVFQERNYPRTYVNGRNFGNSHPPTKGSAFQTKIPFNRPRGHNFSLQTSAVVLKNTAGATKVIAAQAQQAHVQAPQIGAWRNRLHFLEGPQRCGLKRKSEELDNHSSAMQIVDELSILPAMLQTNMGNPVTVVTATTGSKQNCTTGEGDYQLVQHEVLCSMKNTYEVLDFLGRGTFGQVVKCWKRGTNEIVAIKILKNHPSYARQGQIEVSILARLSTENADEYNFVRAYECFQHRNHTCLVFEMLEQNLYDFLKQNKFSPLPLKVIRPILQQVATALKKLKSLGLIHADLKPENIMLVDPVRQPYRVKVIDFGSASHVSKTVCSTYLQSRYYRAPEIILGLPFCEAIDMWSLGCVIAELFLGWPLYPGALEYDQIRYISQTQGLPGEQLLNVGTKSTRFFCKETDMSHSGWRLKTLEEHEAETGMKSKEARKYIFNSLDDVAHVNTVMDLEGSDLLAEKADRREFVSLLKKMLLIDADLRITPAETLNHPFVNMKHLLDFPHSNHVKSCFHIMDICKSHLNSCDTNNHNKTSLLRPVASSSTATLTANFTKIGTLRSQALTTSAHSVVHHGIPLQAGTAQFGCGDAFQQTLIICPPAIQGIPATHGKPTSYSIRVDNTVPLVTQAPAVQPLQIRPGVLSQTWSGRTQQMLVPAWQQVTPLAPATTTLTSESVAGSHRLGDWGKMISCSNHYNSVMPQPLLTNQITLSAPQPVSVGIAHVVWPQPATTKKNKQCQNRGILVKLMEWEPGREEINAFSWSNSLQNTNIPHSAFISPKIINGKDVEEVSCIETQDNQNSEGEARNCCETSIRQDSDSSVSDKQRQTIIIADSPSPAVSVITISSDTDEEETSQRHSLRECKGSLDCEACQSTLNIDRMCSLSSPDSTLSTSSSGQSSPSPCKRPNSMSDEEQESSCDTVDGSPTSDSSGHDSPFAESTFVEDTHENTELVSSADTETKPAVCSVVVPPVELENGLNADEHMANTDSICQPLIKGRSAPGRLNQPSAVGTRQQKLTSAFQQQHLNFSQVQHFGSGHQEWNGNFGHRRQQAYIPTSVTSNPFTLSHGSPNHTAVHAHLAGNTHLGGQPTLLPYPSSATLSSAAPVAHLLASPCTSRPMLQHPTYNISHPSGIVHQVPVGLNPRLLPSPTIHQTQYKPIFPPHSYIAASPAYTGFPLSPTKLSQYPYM
# [18] = biological target: Homeodomain-interacting protein kinase 1 (Homo sapiens, UniProt Q86Z02); assay: Inhibition of human HIPK1
# [19] = biological target: MAP kinase-activated protein kinase 3 (Homo sapiens, UniProt Q16644); assay: Inhibition of human MAPKAPK3
# [20] = Antiproliferative activity against human Hs 578T cells by sulfur rhodamine assay; type: functional
# [21] = biological target: Serine/threonine-protein kinase MARK1 (Homo sapiens, UniProt Q9P0L2); assay: Inhibition of human MARK1
# [22] = biological target: Proto-oncogene tyrosine-protein kinase Src (Homo sapiens, UniProt P12931); assay: Inhibition of human Src
# [23] = biological target: Serine/threonine-protein kinase Nek1 (Homo sapiens, UniProt Q96PY6); assay: Inhibition of human NEK1
# [24] = biological target: MAP/microtubule affinity-regulating kinase 3 (Homo sapiens, UniProt P27448); assay: Inhibition of human MARK3; outline: as §1
# Sequence of MAP/microtubule affinity-regulating kinase 3 (P27448 whole entry): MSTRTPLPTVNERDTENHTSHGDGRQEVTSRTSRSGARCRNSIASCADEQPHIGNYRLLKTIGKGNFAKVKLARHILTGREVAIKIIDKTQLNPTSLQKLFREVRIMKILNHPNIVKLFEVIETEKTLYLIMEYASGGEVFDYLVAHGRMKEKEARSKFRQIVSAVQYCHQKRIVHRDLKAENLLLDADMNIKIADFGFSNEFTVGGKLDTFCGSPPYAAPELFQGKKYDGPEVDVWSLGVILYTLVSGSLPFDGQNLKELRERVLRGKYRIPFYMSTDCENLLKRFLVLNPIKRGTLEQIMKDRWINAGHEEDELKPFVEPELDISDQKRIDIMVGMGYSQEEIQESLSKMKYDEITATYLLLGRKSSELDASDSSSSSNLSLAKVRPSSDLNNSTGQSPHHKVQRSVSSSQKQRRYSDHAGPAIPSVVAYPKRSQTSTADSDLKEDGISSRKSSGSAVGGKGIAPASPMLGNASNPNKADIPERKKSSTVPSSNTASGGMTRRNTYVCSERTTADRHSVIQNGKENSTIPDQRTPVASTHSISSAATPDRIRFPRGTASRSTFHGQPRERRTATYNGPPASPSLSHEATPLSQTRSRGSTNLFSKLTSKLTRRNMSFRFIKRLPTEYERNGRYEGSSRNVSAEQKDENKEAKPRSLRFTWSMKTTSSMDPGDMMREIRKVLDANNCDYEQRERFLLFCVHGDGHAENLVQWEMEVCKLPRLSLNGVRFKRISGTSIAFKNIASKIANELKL
# [25] = biological target: Mitogen-activated protein kinase 1 (Homo sapiens, UniProt P28482); assay: Inhibition of human ERK2
# [26] = biological target: Mitogen-activated protein kinase 3 (Homo sapiens, UniProt P27361); assay: Inhibition of human ERK1; outline: as §1
# [27] = biological target: Serine/threonine-protein kinase 24 (Homo sapiens, UniProt Q9Y6E0); assay: Inhibition of human MST3; outline: as §1
# [28] = biological target: RAC-gamma serine/threonine-protein kinase (Homo sapiens, UniProt Q9Y243); assay: Inhibition of human AKT3; outline: as §1
# [29] = biological target: MAP kinase-activated protein kinase 5 (Homo sapiens, UniProt Q8IW41); assay: Inhibition of human MAPKAPK5
# Sequence of MAP kinase-activated protein kinase 5 (Q8IW41 whole entry): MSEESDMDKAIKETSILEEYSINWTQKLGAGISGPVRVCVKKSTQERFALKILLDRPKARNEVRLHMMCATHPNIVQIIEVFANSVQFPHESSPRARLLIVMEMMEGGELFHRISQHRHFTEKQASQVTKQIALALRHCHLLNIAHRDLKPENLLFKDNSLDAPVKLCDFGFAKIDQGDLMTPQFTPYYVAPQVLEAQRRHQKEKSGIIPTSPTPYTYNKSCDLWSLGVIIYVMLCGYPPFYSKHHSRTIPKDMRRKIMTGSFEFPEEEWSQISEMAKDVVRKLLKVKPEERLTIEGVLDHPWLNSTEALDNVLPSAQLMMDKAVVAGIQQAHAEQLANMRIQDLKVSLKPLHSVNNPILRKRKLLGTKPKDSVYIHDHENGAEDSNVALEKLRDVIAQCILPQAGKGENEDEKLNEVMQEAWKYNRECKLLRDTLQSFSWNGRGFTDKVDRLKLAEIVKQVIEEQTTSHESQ
# [30] = biological target: Serine/threonine-protein kinase VRK1 (Homo sapiens, UniProt Q99986); assay: Inhibition of human VRK1
# [31] = biological target: Glycogen synthase kinase-3 beta (Homo sapiens, UniProt P49841); assay: Inhibition of human GSK3beta
# Sequence of Protein-tyrosine kinase 6 (Q13882 whole entry): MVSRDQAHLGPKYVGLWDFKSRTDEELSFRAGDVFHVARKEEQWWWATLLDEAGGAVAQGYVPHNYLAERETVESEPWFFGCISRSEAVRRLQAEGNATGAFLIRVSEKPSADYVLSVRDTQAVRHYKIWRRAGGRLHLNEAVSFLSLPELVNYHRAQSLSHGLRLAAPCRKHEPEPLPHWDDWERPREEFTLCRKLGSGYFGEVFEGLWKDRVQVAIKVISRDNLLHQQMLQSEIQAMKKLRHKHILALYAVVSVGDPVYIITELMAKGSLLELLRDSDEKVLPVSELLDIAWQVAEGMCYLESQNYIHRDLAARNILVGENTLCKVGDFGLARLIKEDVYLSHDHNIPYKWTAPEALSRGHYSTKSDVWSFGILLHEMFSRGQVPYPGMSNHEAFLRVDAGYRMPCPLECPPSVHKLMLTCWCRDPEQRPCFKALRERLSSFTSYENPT
# Sequence of Mitogen-activated protein kinase 10 (P53779 whole entry): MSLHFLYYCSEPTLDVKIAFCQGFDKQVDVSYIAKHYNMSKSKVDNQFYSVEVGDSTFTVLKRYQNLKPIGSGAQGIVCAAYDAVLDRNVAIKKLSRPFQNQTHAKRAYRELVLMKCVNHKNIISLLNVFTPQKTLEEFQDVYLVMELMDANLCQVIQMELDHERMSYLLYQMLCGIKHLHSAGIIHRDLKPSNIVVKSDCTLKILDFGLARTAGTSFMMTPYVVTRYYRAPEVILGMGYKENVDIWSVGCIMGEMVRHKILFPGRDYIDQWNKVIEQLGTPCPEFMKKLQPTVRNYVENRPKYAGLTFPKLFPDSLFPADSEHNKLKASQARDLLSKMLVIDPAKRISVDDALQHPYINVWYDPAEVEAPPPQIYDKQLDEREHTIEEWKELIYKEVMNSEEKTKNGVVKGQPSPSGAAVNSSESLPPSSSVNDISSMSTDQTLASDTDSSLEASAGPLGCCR
compound,measurement,setting,value
COc1cccc(Nc2ccnc3[nH]c4ccccc4c23)c1,IC50,[1],Not Active
Clc1cc(Cl)cc(Nc2ccnc3[nH]c4ccccc4c23)c1,IC50,[1]; read-out: IC50,0.0534 µM
CCOc1cccc(Nc2ccnc3[nH]c4ccccc4c23)c1,IC50,[1]; read-out: IC50,0.155 µM
Clc1ccc(Nc2ccnc3[nH]c4ccccc4c23)cc1,IC50,[1],Not Active
COc1ccc(Nc2ccnc3[nH]c4ccccc4c23)cc1,IC50,[1]; read-out: IC50,0.19 µM
Cc1ccccc1Nc1ccnc2[nH]c3ccccc3c12,IC50,[1],Not Active
FC(F)(F)c1cccc(Nc2ccnc3[nH]c4ccccc4c23)c1,IC50,[1]; read-out: IC50,0.0594 µM
Clc1cccc(Nc2ccnc3[nH]c4ccccc4c23)c1,IC50,[1]; read-out: IC50,0.00475 µM
Oc1cccc(Nc2ccnc3[nH]c4ccccc4c23)c1,IC50,[2],> 10 µM
same,IC50,[3],> 10 µM
same,GI50,[4],1.58 µM
same,IC50,[5],> 10 µM
same,IC50,[1]; read-out: IC50,0.00315 µM
same,IC50,[6],> 10 µM
same,IC50,[7],> 10 µM
same,GI50,MCF7,0.99 µM
same,IC50,[8],> 10 µM
same,IC50,[9],> 10 µM
same,IC50,[10],> 10 µM
same,IC50,[11],> 10 µM
same,IC50,[12],> 10 µM
same,IC50,[13],> 10 µM
same,IC50,[14],> 10 µM
same,IC50,Myotonin-protein kinase,> 10 µM
same,IC50,[15],> 10 µM
same,IC50,[16],> 10 µM
same,IC50,[17],> 10 µM
same,IC50,[18],> 10 µM
same,IC50,[19],> 10 µM
same,GI50,[20],1.02 µM
same,IC50,[21],> 10 µM
same,IC50,[22],3.04 µM
same,IC50,[23],> 10 µM
same,IC50,[24],> 10 µM
same,IC50,[25],> 10 µM
same,IC50,[26],> 10 µM
same,IC50,[27],> 10 µM
same,IC50,[28],> 10 µM
same,IC50,[29],> 10 µM
same,IC50,[30],> 10 µM
same,IC50,[31],> 10 µM
O=[N+]([O-])c1cccc(Nc2ccnc3[nH]c4ccccc4c23)c1,IC50,[1]; read-out: IC50,0.00565 µM
Cc1ccc(Nc2ccnc3[nH]c4ccccc4c23)cc1Cl,IC50,[1]; read-out: IC50,0.0756 µM
CSc1cccc(Nc2ccnc3[nH]c4ccccc4c23)c1,IC50,[1],Not Active
Fc1ccc(Nc2ccnc3[nH]c4ccccc4c23)cc1Cl,GI50,[4],> 100 µM
same,IC50,[1]; read-out: IC50,0.0695 µM
same,GI50,MCF7,8.12 µM
same,GI50,[20],10.2 µM
COc1cc(Nc2ccnc3[nH]c4ccccc4c23)ccc1Br,IC50,[1]; read-out: IC50,0.00441 µM
CCOc1cc(Nc2ccnc3[nH]c4ccccc4c23)ccc1Br,IC50,[1]; read-out: IC50,0.154 µM
